Data on 97 compounds can be found in ChEMBL document CHEMBL4513216, “Probing the Open Global Health Chemical Diversity Library for Multistage-Active Starting Points for Next-Generation Antimalarials” (ACS Infect Dis, 2020).

This data set can be described thus: Toxicity liver stage against HepG2, at 10uM. It counts as cell-based. On the set-up: test concentration 10 uM, cell line HepG2-A16-CD81EGFP. To be noted: human, HepG2-A16-CD81EGFP cells; read-out: INHIBITION
The method, boiled down:
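Uninfected HepG2-A16-CD81EGFP cells, 3 × 10^3 per well, 1536-well, plated on prespotted compound at 10 μM final, parasite-free screening media added to match infected plates; puromycin 10 μM positive, DMSO 0.5% negative; run in parallel with 48 h PbLuc assay at 37 °C, 5% CO2; viability by CellTiter-Glo luminescence, normalized to controls.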
In the case of `CC1CCN(Cc2cc(=O)[nH]c(=O)[nH]2)CC1`, the cytotoxicity at 10 µM stood at 9.95%. In the case of `O=C(c1cc(CC2(NCC3CCCCC3)COC2)no1)N1CCCCC1`, the cytotoxicity at 10 µM stood at 5.35%. Take `COCC(=O)N[C@H](C)c1onc(-c2ccc(OC)cc2)c1C(=O)O`: the cytotoxicity at 10 µM is 4.82%.

With `COCCNc1ccc(-c2noc([C@@H]3CCCN3)n2)cn1`, the cytotoxicity at 10 µM was -1.57%.

With `CCc1cc(=O)[nH]c2nnc(SCC(=O)NC(C)C)n12`, the cytotoxicity at 10 µM was -6.93%. To `O=C(c1ccc(Cl)cc1)N1CCc2nc(C(=O)N3CCCC3)sc2CC1` belongs 8.04%; to `CCN(CC)Cc1nnc2sc(-c3cc(C(C)C)[nH]n3)nn12`, -7.02%. To `O=c1[nH]nc(-c2cccs2)c2sc(N3CCOCC3)nc12` belongs 9.28%.

For the compound `CN(C(=O)Cn1nc(-c2ccc(Br)cc2)ccc1=O)C1CCS(=O)(=O)C1` (configuration not stated), the cytotoxicity at 10 µM was determined as 4.38%. In the case of `CC(=O)c1nn(-c2ccccc2Cl)c(C)c1C(C)=O`, the cytotoxicity at 10 µM was determined as 6.33%. Consider `O=C(Cn1nc2c(cc1=O)CCCC2)NC(Cc1ccccc1)C(=O)O` (configuration not stated), for which the cytotoxicity at 10 µM was 2.24%. To `CN(C)c1nccc(C2CCCCN2Cc2cnn3cccnc23)n1` (configuration not stated) belongs 10.5%; to `COc1cccc(CN2CCCC2c2cncc(Nc3nncs3)n2)c1` (configuration not stated), 4.73%; to `CCN1CCCC1CNCc1cc2cc(C)c(C)cc2[nH]c1=O` (configuration not stated), -6.69%. To `O=C(NCCc1ccc(F)cc1)C1CN(C(=O)Cn2cncn2)C1` belongs 3.54%. To `COC(=O)Cc1cn2cc(C(F)(F)F)ccc2n1` belongs 9.21%. Take `Cc1cc(CN(C)Cc2ncc(C(C)(C)C)o2)no1`: the cytotoxicity at 10 µM came out at 2.58%.

As for `CN1CCOC(C(=O)Nc2nc(-c3ccc(Cl)cc3)n[nH]2)C1` (configuration not stated), the cytotoxicity at 10 µM is -4.34%. To `CN(C)Cc1nc(C(C)(C)NC(=O)c2nc3ccccc3s2)no1` belongs 8.61%; to `Cc1oc(C)c(C(=O)NS(=O)(=O)c2ccc3c(c2)OCCCO3)c1C`, 6.08%. `Cc1ccc(CNC(=O)NCC(=O)NC(C)(C)C)c(N2CCCC2)c1`: the cytotoxicity at 10 µM was determined as 5.68%. On to `CCS(=O)(=O)CC(C)N(C)C(=O)COc1ccccc1C#N` (configuration not stated), for which the cytotoxicity at 10 µM is -3.51%.

With `COc1cc(OC)cc(C2CCN(CC(=O)NCC(F)(F)F)C2)c1` (configuration not stated), the cytotoxicity at 10 µM amounted to 2.29%.

On to `Cc1noc(C)c1CNC(=O)N1CCCC(C)CC1` (configuration not stated), for which the cytotoxicity at 10 µM is -7.31%. In the case of `Cc1cnn(CC2CCCN2CC(=O)NCc2ccccn2)c1` (configuration not stated) it was -5%.

For the compound `COC(=O)c1ccc(CNC(C)(C)c2ccccc2OC)o1`, the cytotoxicity at 10 µM was -0.651%.

Take `CC(=O)N(Cc1ccoc1)C1CCCCC1`: the cytotoxicity at 10 µM was -2.86%.

For `CC(C)Oc1ccc(C(O)CNCc2ccccc2C(F)(F)F)cc1` (configuration not stated), the cytotoxicity at 10 µM was -1.71%. For `CSc1nsc(NC(=O)N(C)Cc2ccc3c(c2)OCO3)n1`, the cytotoxicity at 10 µM was -10.4%. To `FC(F)Oc1ccc(NCc2nc(C3CC3)no2)c(OC(F)F)c1` belongs 4.19%; to `CCOc1ccc(CN2C(=O)CC(C)(C)C2=O)nc1`, -11.9%; to `CC(CC(=O)Nc1ncn(CC(=O)N2CCCCCC2)n1)C1CC1` (configuration not stated), 5.75%. To `CC(C)(C)NC(=O)C1CSCN1C(=O)CCc1ccco1` (configuration not stated) belongs -6.77%; to `NC(=O)C1CCN(CCCNC(=O)Nc2nccs2)CC1`, -0.287%; to `CN1CCN(c2ncccc2CNc2ncccc2C#N)CC1`, 15.4%. To `Cc1cnn(C2CN(CC(O)c3ccc(F)cc3)C2)c1` (configuration not stated) belongs 11.9%; to `CC(O)CC(C)(C)CNC(=O)NCc1cccc(-n2ccnc2)c1` (configuration not stated), -3.34%; to `CN(C)C1CCN(C(=O)NCc2ccccc2Cn2cncn2)CC1`, -8.15%.

In the case of `CC(C)Cc1noc(CN2CCN(C(=O)c3cccc(F)c3)CC2)n1`, the cytotoxicity at 10 µM is -5.7%. Take `COc1ccc(CNCCc2cc(F)cc3c2OCOC3)cc1O`: the cytotoxicity at 10 µM is -9.26%. In the case of `CCn1nnc2c1C(COC)CN(Cc1ccco1)C2` (configuration not stated) it was 0.73%. In the case of `Cc1ccc(CN2C[C@H](OCC3CCN(C)CC3)[C@H]3COC[C@H]32)o1` it was 6.19%. In the case of `O=C(NCC1Cn2nnc(-c3ccccc3)c2CO1)c1ccc[nH]1` (configuration not stated) it was -1.2%; in that of `Cc1cnc(C)c(N2CCC3(CCCN(C4CCOCC4)C3=O)C2)n1` (configuration not stated), -124%. Turning to `Cc1cc(N2CCC3(CCC(=O)N(CC4CC4)C3)CC2)ncn1`, the cytotoxicity at 10 µM is -7.8%. To `CC(C)Oc1cc(N2CCCC(O)C2)nc(N)n1` (configuration not stated) belongs -0.796%. On to `Cc1cc(C(=O)N(C)Cc2ccoc2)c(NC(=O)C(C)(C)C)s1`, for which the cytotoxicity at 10 µM turned out to be 12.1%. To `Cc1ccc(C)c(NC(=O)N2C[C@H](N(C)C)C[C@H]2CO)c1` belongs -0.861%; to `COCc1c(C(=O)N2CCCC(N(C)Cc3ccccc3)C2)noc1C` (configuration not stated), -16.8%; to `COc1ccccc1N1CCN(C(=O)CCc2nncn2C)C(C)C1` (configuration not stated), 16%. In the case of `CCCn1cc(C(=O)N2CCCC(c3nccn3CCOC)C2)c(C)n1` (configuration not stated) it was 0.00455%. Take `Cc1ncsc1CCC(=O)NCc1cc2n(n1)CCNC2`: the cytotoxicity at 10 µM was -3.78%. To `CC(C)S(=O)(=O)N1CCOC(CCc2ccccc2)C1` (configuration not stated) belongs -4.53%; to `O=c1cc(N2CCCCC2)cnn1CC(O)C(F)(F)F` (configuration not stated), 12.3%; to `O=C1CC2(CCCC2)CC(=O)N1CCn1cnnc1`, -0.54%. To `COc1ccc(-c2ncc(-c3nccn3CCN(C)C)cn2)cc1` belongs 1.44%; to `CN1CC2(CCN(C(=O)c3cn4cccnc4n3)CC2)CC1=O`, -7.72%.

As for `CC(C)CN1CC2(CCN(C(=O)C(O)c3cccc(Cl)c3)CC2)CC1=O` (configuration not stated), the cytotoxicity at 10 µM is -1.45%. Regarding `CN(Cc1cccc(-n2cccn2)c1)Cc1cccs1`, the cytotoxicity at 10 µM is -7.54%.

With `COC[C@@H]1CCCN1C(=O)c1cc(-c2ccc(OC)cc2)n[nH]1`, the cytotoxicity at 10 µM is 13.2%. In the case of `O=C(c1cnc(O)cn1)N1CCC(CN2CCOCC2)CC1` it was 9.49%.

Take `COc1cccc(-c2cccc(-c3ccn(CC4COCCO4)n3)c2)n1` (configuration not stated): the cytotoxicity at 10 µM is -3.81%.

For `CCc1nc(C)c(CC(=O)N2CCC3(CC2)OCCCC3OC)c(=O)[nH]1` (configuration not stated), the cytotoxicity at 10 µM is -0.506%. To `COc1cncc(-n2nc(C)c(CC(C)=O)c2C)c1` belongs -12.8%. To `O=C(c1ccc(C2CCCN2C(=O)c2cscn2)s1)N1CCSCC1` (configuration not stated) belongs -4.31%; to `CN(Cc1cc2n(n1)CCCNC2)Cc1cc(-c2ccncc2)no1`, 3.67%; to `CNC(=O)CNC(=O)CC1C(=O)NCCN1Cc1ccccc1C` (configuration not stated), -2.88%.

As to `COc1ccc(-c2nc(CN(C)Cc3nncn3C)c(C)o2)c(C)c1C`, the cytotoxicity at 10 µM is -8.87%. To `O=C(CN1CCOCS1(=O)=O)NCCc1ccc(Cl)cc1` belongs -5.14%; to `CC(C)CN1CCN(Cc2nc3ccccc3[nH]2)[C@H]2CS(=O)(=O)C[C@H]21`, 14.4%.

In the case of `COC(=O)c1ccc2ccn(CC3CCCO3)c(=O)c2c1` (configuration not stated), the cytotoxicity at 10 µM is -15.8%. To `COC1CCCN(C(=O)Nc2nc(C)n(C)n2)C1` (configuration not stated) belongs 16.3%. To `CCc1noc(-c2cccc(C(=O)O)c2)n1` belongs -8.24%; to `COc1c(C)cnc(CN2CCC(N(C)C(=O)C(C)OC)CC2)c1C` (configuration not stated), -11.3%. Take `Cc1[nH]ncc1CCCNC(=O)N1CCCC(c2nncn2C)C1` (configuration not stated): the cytotoxicity at 10 µM is -7.58%. To `CC(NC(=O)CSCC#N)c1cccc(Cl)c1` (configuration not stated) belongs -3.06%; to `CCN1CCN(C(=O)NCc2cc[nH]n2)CC1`, -12.7%. To `Cc1nc(C)c(C(=O)NCCNC(=O)Cc2ccc(F)cc2)s1` belongs -5.68%. To `CC(C)n1cc(CN2CCCN(C(=O)C3CCOC3)CC2)cn1` (configuration not stated) belongs -8.45%; to `N#Cc1ccccc1N1CCCN(C(=O)CCc2cccs2)CC1`, -1.27%. With `Cc1nc(C(C)C)sc1C(=O)NCCNc1ncccc1C#N`, the cytotoxicity at 10 µM is -2.55%.

Consider `CCn1nc2c(cc1=O)CN(CC(=O)Nc1nnc(C)s1)CC2`, for which the cytotoxicity at 10 µM is -18.2%. To `COc1ccc(C(C)NC(=O)Cn2ccc(=O)n(C)c2=O)cc1F` (configuration not stated) belongs -3.17%; to `c1cnnc(N2CCCC2CNCc2noc(C3CC3)n2)c1` (configuration not stated), -7.45%. In the case of `Cc1nn(C)c(N2CCOCC2)c1CNCc1ccoc1C` it was -8.76%. To `CCn1cc(NC(=O)NCC(O)c2ccccc2)cn1` (configuration not stated) belongs -1.14%; to `CCOC(=O)CSc1nnc([C@@H](N)C(C)CC)o1` (some centres not stated), 2%; to `CN(C(=O)c1ncn2c1CN(C)S(=O)(=O)c1ccccc1-2)C1CC1`, -131%. As to `CNC(=O)[C@H]1C[C@@H]2CCN(Cc3ccncc3)C[C@H]2O1`, the cytotoxicity at 10 µM is 10.3%.

As to `O=C(NCc1ccco1)[C@H]1CC[C@@H]2[C@@H](CCN2Cc2nccs2)O1`, the cytotoxicity at 10 µM was found to be 2.67%. For `O=C1N(c2cccnc2)CCC12CCCN(Cc1ccoc1)C2` (configuration not stated), the cytotoxicity at 10 µM is -1.6%. In the case of `CCN(CC)CC1CN(Cc2ccc(C)s2)Cc2nccn2C1` (configuration not stated) it was 2.32%. To `O=C(NCc1cnc2n1CCN(CC1CC1)C2)C1CC1` belongs 5.06%; to `Cc1cnc(N2CCOC3(CCCN(CC(=O)N(C)C)C3)C2)nc1` (configuration not stated), 8.67%; to `Cc1cc(CN2C[C@@H]3CN(C(=O)c4ccsc4)CCO[C@@H]3C2)no1`, -131%. As for `c1cnc(NC[C@@H]2CCC[C@@H]3CN(Cc4csnn4)C[C@@H]32)nc1`, the cytotoxicity at 10 µM was -126%.

`c1ccc(-c2cnc3n2CCNC32CCNCC2)cc1`: the cytotoxicity at 10 µM was -2.2%.
